Measured values from ChEMBL document CHEMBL3352168, “Potent, orally available, selective COX-2 inhibitors based on 2-imidazoline core” (Eur J Med Chem, 2014).

How the values were obtained:
[1] = target: T1, Prostaglandin G/H synthase 1 (Ovis aries) (UniProt P05979); experiment: Inhibition of ovine COX1 using fluorometric substrate at 100 uM by fluorescent inhibitor screening assay
T1 sequence (whole entry): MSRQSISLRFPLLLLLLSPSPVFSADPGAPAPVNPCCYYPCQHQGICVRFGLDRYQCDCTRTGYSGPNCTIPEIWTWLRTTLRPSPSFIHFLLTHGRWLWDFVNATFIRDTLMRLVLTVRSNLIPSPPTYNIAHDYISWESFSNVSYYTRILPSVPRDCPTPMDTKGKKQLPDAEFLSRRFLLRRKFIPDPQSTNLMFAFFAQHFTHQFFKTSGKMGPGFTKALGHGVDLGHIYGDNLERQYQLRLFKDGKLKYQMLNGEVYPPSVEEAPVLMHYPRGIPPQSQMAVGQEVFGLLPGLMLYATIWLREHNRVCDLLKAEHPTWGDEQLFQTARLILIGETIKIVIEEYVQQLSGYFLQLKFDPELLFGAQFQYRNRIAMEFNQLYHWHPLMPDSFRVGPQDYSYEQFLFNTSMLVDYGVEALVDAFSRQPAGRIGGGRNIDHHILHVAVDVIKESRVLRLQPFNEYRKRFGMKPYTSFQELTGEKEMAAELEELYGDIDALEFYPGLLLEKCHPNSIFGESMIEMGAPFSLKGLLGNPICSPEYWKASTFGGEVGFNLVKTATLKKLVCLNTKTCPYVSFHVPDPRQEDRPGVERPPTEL

[2] = target: T2, Prostaglandin G/H synthase 2 (Homo sapiens, UniProt P35354); experiment: Inhibition of human recombinant COX2 using fluorometric substrate by fluorescent inhibitor screening assay
T2 sequence (P35354 whole entry): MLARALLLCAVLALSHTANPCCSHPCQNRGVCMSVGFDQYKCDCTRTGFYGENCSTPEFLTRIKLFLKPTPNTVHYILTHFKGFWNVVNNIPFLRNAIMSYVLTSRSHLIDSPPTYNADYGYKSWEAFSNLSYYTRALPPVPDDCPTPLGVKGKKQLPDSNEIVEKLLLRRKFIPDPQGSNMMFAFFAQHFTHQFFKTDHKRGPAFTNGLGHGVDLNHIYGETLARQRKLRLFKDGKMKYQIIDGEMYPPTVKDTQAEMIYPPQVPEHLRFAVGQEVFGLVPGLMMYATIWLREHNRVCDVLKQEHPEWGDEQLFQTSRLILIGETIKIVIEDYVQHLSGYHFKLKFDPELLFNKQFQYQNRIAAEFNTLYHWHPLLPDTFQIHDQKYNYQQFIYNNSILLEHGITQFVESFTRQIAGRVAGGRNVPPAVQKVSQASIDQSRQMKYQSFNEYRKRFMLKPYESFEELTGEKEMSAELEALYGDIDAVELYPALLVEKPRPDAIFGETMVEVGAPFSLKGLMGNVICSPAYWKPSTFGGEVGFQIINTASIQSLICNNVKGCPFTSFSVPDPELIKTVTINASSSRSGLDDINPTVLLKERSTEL
How it was run: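 Human recombinant COX-2 in 100 mM Tris-HCl pH 8.0 with heme and ADHP fluorometric substrate; inhibitor added at final […] (units as printed) from DMSO stocks; reaction started with arachidonic acid, 2 min at room temperature. Resorufin fluorescence read at ex 535/em 590 nm; % inhibition vs no-inhibitor activity; IC50 from concentration–inhibition curve, triplicate determinations.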

[3] = target: T3, Prostaglandin G/H synthase 1 (Ovis aries, UniProt P05979); experiment: Inhibition of ovine COX1 using fluorometric substrate by fluorescent inhibitor screening assay
T3 sequence (P05979 whole entry): T1 sequence (whole entry)
How it was run: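 Ovine COX-1 in 100 mM Tris-HCl pH 8.0 with heme and ADHP fluorometric substrate; inhibitor from DMSO stock, reaction started by arachidonic acid, 2 min at room temperature. Resorufin fluorescence read at ex 535/em 590 nm; percent inhibition calculated against uninhibited activity; reported as % inhibition at 100 (units as printed).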

| inhibition [1] [%] | IC50 [2] [µM] | IC50 [3] [µM] | SMILES |
| --- | --- | --- | --- |
| 11.4 | 6.9 |  | NS(=O)(=O)c1ccc(N2CCN=C2c2ccc(F)cc2)cc1 |
| 1.5 | > 10 |  | Cc1cccc(C2=NCCN2c2ccc(S(N)(=O)=O)cc2)c1 |
| 0.4 | 3.4 |  | NS(=O)(=O)c1ccc(N2CCN=C2c2ccc(Cl)cc2)cc1 |
| 1.4 | 8.1 |  | CS(=O)(=O)c1ccc(N2CCN=C2c2cccc(Cl)c2)cc1 |
|  |  | > 100 | Cc1cn(-c2ccc(S(C)(=O)=O)cc2)c(-c2ccc(Cl)cc2)n1 |
| 3.2 | 7.1 |  | CS(=O)(=O)c1ccc(N2CCN=C2c2ccc(Cl)cc2)cc1 |
| 6.3 | > 10 |  | CC1CN(c2ccc(S(C)(=O)=O)cc2)C(c2ccc(F)cc2)=N1 (racemic) |
| 12.6 | > 10 |  | CS(=O)(=O)c1ccc(N2CCN=C2c2ccc(F)cc2)cc1 |
| 9.2 | > 10 |  | CS(=O)(=O)c1ccc(N2CCN=C2c2ccc(F)c(F)c2)cc1 |
| 2.7 | 1.8 |  | NS(=O)(=O)c1ccc(N2CCN=C2c2ccc(Cl)c(C(F)(F)F)c2)cc1 |
| 3.2 | > 10 |  | CC1CN(c2ccc(S(N)(=O)=O)cc2)C(c2ccc(Cl)cc2)=N1 (racemic) |
| 5.5 | > 10 |  | CC1CN(c2ccc(S(N)(=O)=O)cc2)C(c2ccc(F)cc2)=N1 (racemic) |
| -5.5 | 9.5 |  | COc1ccc(C2=NCCN2c2ccc(S(N)(=O)=O)cc2)cc1F |
| 0.7 | > 10 |  | CS(=O)(=O)c1ccc(N2CCN=C2c2cccc(F)c2)cc1 |
| -1.4 | 7.2 |  | NS(=O)(=O)c1ccc(N2CCN=C2c2cccc(F)c2)cc1 |
